Screening results (PubChem)
Most compounds without a hit are left out; they make up all but 3.5% or so of the library.
RGS4 act – RGS4 potentiation or activation; HEK293 M3R/inducible RGS4, carbachol calcium flux Fluo4; active compounds read low; actives 0.92% (n = 310,000); B-score at 10 µM; AID 463111;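 active means B-score of the integrated calcium signal more than 4 SD below the library mean, with starting fluorescence not abnormally high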;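 further: negative B-score means reduced calcium response which marks RGS4 activation or potentiation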
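System: HEK293 FlpIn-TREx cells, stable M3R, doxycycline-inducible RGS4. Timing: overnight RGS4 induction, 30 min dye load 37 °C, 20 min compound RT. Also added: carbachol, ECmax concentration. Measured by: Fluo4 fluorescence kinetic imaging of calcium. Evaluation: integrated calcium ratio converted to B score.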
MrgX1 antag – blocks BAM8-22 activation of human MrgX1 receptor | B-score at 10 µM | Q96LB2 | AID 588676 | actives 1.3% (n = 310,000) | MRGX1-HEK293 calcium flux, Fluo-4, BAM8-22 antagonism; active compounds read low;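 active means calcium-response B-score plate-corrected more than 3 library SD below zero, starting fluorescence within 5 deviations, no agonist response on first addition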;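 further: peak minus trough fluorescence over baseline after final BAM8-22 challenge near maximal dose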
Target sequence (Q96LB2 whole entry, looked up): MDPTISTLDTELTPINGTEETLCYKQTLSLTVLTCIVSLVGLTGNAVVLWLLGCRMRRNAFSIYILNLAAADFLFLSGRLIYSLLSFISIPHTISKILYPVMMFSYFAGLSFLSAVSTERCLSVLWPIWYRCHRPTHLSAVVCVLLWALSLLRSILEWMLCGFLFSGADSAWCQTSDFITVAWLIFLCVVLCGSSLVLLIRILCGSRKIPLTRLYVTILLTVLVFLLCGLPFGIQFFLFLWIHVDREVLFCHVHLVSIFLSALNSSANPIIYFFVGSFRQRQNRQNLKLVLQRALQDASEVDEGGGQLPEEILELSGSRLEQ
MrgX1 allo act – allosterically activates human MrgX1 receptor signaling | Q96LB2 | MrgX1-HEK293, Fluo-4 calcium flux, FDSS; active compounds read high | B-score at 10 µM | actives 0.63% (n = 310,000) | AID 588675;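 active means plate-corrected calcium response at least 3 library SD above typical, normal starting fluorescence, not activating the receptor alone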;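 further: compound read alongside a low EC10 to EC30 dose of BAM8-22 agonist; peak minus trough fluorescence over baseline measured at the second addition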
RGS4 inh – human RGS4 inhibition; P49798; HEK293 M3R/RGS4 inducible, Fluo-4 calcium flux; active compounds read high; triggered by carbachol at its EC20; B-score at 10 µM; actives 0.45% (n = 310,000); AID 463165;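 active means B-score, a plate-corrected calcium signal, over three deviations above library mean, with baseline fluorescence within five deviations of library mean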;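 further: RGS4 expression induced by doxycycline in cells with stable M3 receptor; B-score is computed from the integrated fluorescence ratio over baseline after carbachol; higher B-score means a larger calcium signal and so more RGS4 inhibition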
Target sequence (P49798 whole entry, looked up): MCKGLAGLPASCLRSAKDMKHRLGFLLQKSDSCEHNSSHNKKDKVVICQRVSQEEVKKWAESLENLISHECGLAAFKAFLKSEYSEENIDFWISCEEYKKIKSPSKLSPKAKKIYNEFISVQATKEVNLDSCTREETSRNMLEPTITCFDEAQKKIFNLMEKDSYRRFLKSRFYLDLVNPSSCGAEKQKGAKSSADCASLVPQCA
MrgX1 agonist – human MrgX1 receptor agonism, primary screen | AID 588627 | Q96LB2 | actives 0.44% (n = 310,000) | B-score at 10 µM | MrgX1-HEK293 cells, Fluo-4 calcium fluorescence, agonist mode; active compounds read high;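 active means calcium response B-score plate-corrected fluorescence ratio at least 3 library SD, with starting fluorescence B-score inside 5 SD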
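Material: HEK293 cells stably expressing human MrgX1 receptor | Quantity: 15,000 cells per well | Times: Cells plated overnight, dye loaded 0.5 h 37 °C, 0.5 h room temperature | Measured by: Kinetic Fluo-4 NW fluorescence of intracellular calcium | Control set: Positive and negative controls per plate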
Large screens that a line does not name were inactive.

O=C(CSc1nnc(-c2cccnc2)n1Cc1ccco1)N1c2ccccc2Sc2ccccc21	MrgX1 antag -4.5 (no result: RGS4 act, RGS4 inh)
CC(Oc1ccc(Cl)cc1Cl)C(=O)Nc1ccc(N2CCN(C)CC2)cc1 (stereo not drawn)	none
CCCCOc1ccc(C(O)C(CN2CCOCC2)c2ccccc2)cc1 (stereo not drawn)	none
COc1ccc(CC(=O)NNC(=O)c2ccco2)cc1OC	none
CCCCc1ccc(C2C(C#N)=C(N)SC(N)=C2C#N)s1	MrgX1 antag -9.6 (no result: RGS4 act, RGS4 inh)
CN(C)c1nccc(N(Cc2ccccc2)Cc2ccccc2)c1C#N	RGS4 act -7
CCn1c(C)nc2cc(C(=O)NNC(=S)Nc3ccc(OC)cc3)ccc21	none
COc1ccc(C(=O)OCCc2sc[n+](CC(=O)c3ccccc3)c2C)cc1	RGS4 act -10.8
Cc1ccccc1S(=O)(=O)Cc1ccc(C(=O)N2CCN(c3cccc(C)c3C)CC2)o1	RGS4 act -7.2
CC(=O)Nc1ccc(/C=C/C(=O)c2ccc3c(c2)OCCO3)cc1	none
CCCC1=NN2C(=N)/C(=C\c3cc(C)n(Cc4ccccc4)c3C)C(=O)N=C2S1	none
O=C(Cn1nnc2ccccc2c1=O)NCCc1ccc(F)cc1	MrgX1 antag -5
CCC1=NN(C(=O)c2ccc(Cl)cc2)C(O)(c2ccccc2)C1 (stereo not drawn)	MrgX1 agonist 40
COc1ccc(C2CC2C(C)=O)cc1 (stereo not drawn)	MrgX1 agonist 30
Cc1onc(-c2ccccc2)c1C(=O)NC(=S)NNC(=O)c1ccco1	MrgX1 agonist 60
Cc1ccc(S(=O)(=O)NCCc2ccccc2)cc1	none
COc1ccc(N2CCN(S(=O)(=O)c3ccc(OC)c(C(=O)N4CCCC4)c3)CC2)cc1	none
COc1ccc(-c2cc([C@H]3[C@@H]4C=CCC[C@@]4(C)C(=O)N3Cc3ccccc3)ccc2F)cc1	MrgX1 antag -5.4
Cc1ccccc1-c1nc2sc3c(c2c(=O)n1N)CCCC3	MrgX1 allo act 18.2
Cn1c(=O)c([N+](=O)[O-])c(NCC(O)c2ccccc2)c2ccccc21 (stereo not drawn)	MrgX1 antag -5.7
CCc1cc(C(=O)Nc2ncccc2O)sc1C	none
CS(=O)(=O)c1ccc(Cl)c(NC(=O)c2cc(S(=O)(=O)N3CCOCC3)ccc2N2CCCC2)c1	none
COCCCN1CN(S(=O)(=O)c2ccc(C)cc2C)c2nc3ccccc3nc21	none
CSc1ncccc1C(=O)Nc1ccc(S(=O)(=O)NC2=NCCCCC2)cc1	MrgX1 antag -4.6
COc1ccc(N(CC(=O)N/N=C/c2cc3ccc(OC)cc3nc2Cl)S(=O)(=O)c2ccccc2)cc1	MrgX1 allo act 9.09
CCn1nc(C)c(/C=N/NC(=O)c2ccoc2C)c1C	MrgX1 antag -5.6
COc1ccc(C(C)(C)C)cc1S(=O)(=O)n1ccnc1C	none
CCN1/C(=C/C=C/c2sc3ccccc3[n+]2CC)Sc2ccccc21	RGS4 act -7, MrgX1 antag -4.6
O=C1CCCN1CCCNS(=O)(=O)c1ccc(Br)cc1	none
COc1ccc(NC(=O)/C=C/c2ccc(Br)o2)cn1	MrgX1 antag -7.2
COc1ccc(/C=N\NC(=O)c2ccc(F)cc2)cc1COc1cc(F)ccc1[N+](=O)[O-]	RGS4 act -9.8
C=C(c1ccccc1)c1ccccc1N	none
CCC1COCCS(=O)(=O)N1Cc1ccc(F)cc1 (stereo not drawn)	none
S=c1[nH]nc(-c2ccc(Cl)cc2Cl)n1-c1ccccc1	none
O=C(Nc1ccc(S(=O)(=O)N2CCCCC2)cc1)c1ccc(CN2CCOCC2)cc1	MrgX1 antag -7.7
CC(C)=CCC12Oc3cc(O)ccc3C1(O)Oc1cc3c(c(O)c1C2=O)C=CC(C)(C)O3 (stereo not drawn)	RGS4 act -7.3
O=C(C[n+]1cc(-c2ccc(F)cc2)n2c1CCC2)N1c2ccccc2Sc2ccccc21	RGS4 act -9.7
CCN1CCN(C(=O)C(C)Nc2cc(Cl)c(OC)cc2OC)CC1 (stereo not drawn)	none
CCC(CC)c1nn2c(N)c(/C=C3\C=Nc4ccccc43)c(=O)nc2s1	none
CCOc1ccc(C2=C/C(=C/c3cccnc3)C(=O)O2)cc1	MrgX1 allo act 27.6
COc1ccc(NC(=O)Cn2nc(C(=O)O)c3ccccc3c2=O)cc1OC	none
CC(=O)NC1=NC(=O)/C(=C/c2cc(C)n(-c3ccc(NC(C)=O)cc3)c2C)S1	MrgX1 antag -4.5
Cc1nc(Nc2ccccc2)sc1C(=O)c1ccc(F)cc1	none
COc1cc(/C=N\N=C2/SC(CC(=O)O)C(=O)N2c2ccc(O)cc2)ccc1O (stereo not drawn)	MrgX1 antag -8.2
COc1ccccc1CN(C)C(=O)c1cc(-c2cccs2)nc2ccccc12	RGS4 act -8.58
CCN(CC)c1ccc(C=Nc2ccccc2)c(O)c1	none
COCCN(C(=O)Cc1cccs1)C(C(=O)NC1CCCC1)c1cc(OC)c(OC)c(OC)c1 (stereo not drawn)	none
CCc1ccc(OCC(=O)NNC(=S)NC(=O)C2CCCCC2)c(Br)c1	MrgX1 antag -8.94
COc1ccc(Cc2noc(CN(C)CC(O)c3ccccc3)n2)cc1OC (stereo not drawn)	MrgX1 antag -5.2
Cc1cc(NC(=O)C(C)SCC(=O)Nc2cc(C(F)(F)F)ccc2N2CCCCC2)no1 (stereo not drawn)	none
CC(=O)OCCNc1cc(SCc2ccco2)c2nonc2c1[N+](=O)[O-]	none
C/C(=N/NC(=O)c1sc(=S)n(C)c1C)c1ccccc1	none
Cc1ccc2c(C(=O)CCl)c(C)[nH]c2c1	MrgX1 allo act 8.2
O=C(NN1C(=O)C2C(c3ccccc3)C=CC(c3ccccc3)C2C1=O)c1ccncc1 (stereo not drawn)	MrgX1 agonist 27.8
Cc1ccccc1N=C1SC(CC(=O)Nc2ccc3ccccc3c2)C(=O)N1Cc1ccccn1 (stereo not drawn)	MrgX1 antag -9.7
Cc1cc(C)c(OCC(=O)Nc2ccc(NC(=O)c3ccco3)cc2)c([N+](=O)[O-])c1	none (no result: RGS4 act, RGS4 inh)
Cc1c(CCOC(=O)CC23CC4CC(CC(C4)C2)C3)sc[n+]1CC(=O)c1ccc(Br)cc1	RGS4 act -7.46
COc1ccc(C=O)cc1Cn1cnc2c(cnn2C)c1=O	none
O=C(COC(=O)CCc1ccc(S(=O)(=O)N2CCOCC2)cc1)NCc1ccccc1	MrgX1 allo act 6.8
COc1ccccc1C1CCN(Cc2cccc(C(=O)N3CCC(O)CC3)c2)CC1	none
